# hERG protect: shields human hERG channel from block by proarrhythmic agents. Q12809. CHO-hERG, FluxOR thallium flux, dofetilide IC70 present. activation (rescue from dofetilide block), less the hit threshold, % at 10 µM. 0.51% of 310,000 active;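 active = activation above the mean of controls blocked by dofetilide plus 5 SD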;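 also: thallium influx through hERG after potassium depolarization seen as dye fluorescence rise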
# KCNK9 block: human KCNK9 channel inhibition; Q9NPC2; HEK293 KCNK9, FluxOR thallium flux fluorescence; stronger effect = lower value; B-score at 10 µM; 1.2% of 310,000 active; AID 488922;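 active = ratio B-score over 3 SD below the library mean, with starting fluorescence within 5 SD of its mean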;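 also: negative B-score means less thallium flux so channel inhibition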
# KCNK3 inh: human KCNK3 channel inhibition, primary screen | O14649 | CHO-KCNK3 thallium flux, FluxOR fluorescence; stronger effect = lower value | B-score at 10 µM | 0.84% of 340,000 active | AID 602410;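 active = B-score under library mean minus 4 SD, starting fluorescence ratio at most library mean plus 5 SD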;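 also: more negative B-score means stronger inhibition of thallium flux through KCNK3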
# KCNQ1 block: inhibitors of human KCNQ1 potassium channel; 1.3% of 310,000 active; P51787; B-score at 10 µM; CHO-K1 KCNQ1, FluxOR thallium flux fluorescence; stronger effect = higher value;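 active = compounds whose thallium flux B-score, printed positive for inhibition, exceeds three library SD while starting fluorescence stays within three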;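 also: channel opened by potassium depolarization with thallium stimulus after 20 min compound exposure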
# KCNQ1 pot: human KCNQ1 channel potentiation or activation. 0.35% of 310,000 active. AID 2648. B-score at 10 µM. CHO-K1 KCNQ1, thallium flux FluxOR fluorescence; stronger effect = higher value. P51787;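 active = fluorescence ratio B-score, a plate-corrected score, at least three library SD, with initial intensity B-score within 5 SD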
#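 Assay system: stable KCNQ1 CHO-K1 line; medium: assay buffer, equal DMSO in all wells; timing: 90 min dye loading and 20 min compound exposure, both at room temperature; technique: kinetic FluxOR thallium fluorescence, 10-s 1-Hz baseline, 110-s post-stimulus read; read-out basis: B score of baseline-normalized fluorescence ratio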
# Kir21 inh: blocks the mouse Kir2.1 inward-rectifier potassium channel; P35561; AID 1672; 0.85% of 310,000 active; B-score at 10 µM; HEK293-Kir2.1, FluxOR thallium flux fluorescence; stronger effect = lower value;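 active = fluorescence ratio B-score at or below minus 3 SD of library scores, with starting-brightness B-score within 2 SD, cut at about -4.2 in these data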;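 also: channel flux triggered by added potassium and thallium sulfate stimulus; B-score of peak minus minimum fluorescence over baseline after thallium stimulus; more negative B-score means stronger Kir2.1 block with less thallium influx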
# KCNQ1 block val: human KCNQ1 channel inhibition, validation assay; shares compounds with KCNQ1 block; KCNQ1 cell line, FluxOR thallium flux fluorescence; inhibition, % at 10 µM; 93% of 1,600 active;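 active = primary screen active, with duplicate mean exceeding buffer control mean plus 3 SD of buffer wells, cut at about 28% in these data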;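 also: 0% = buffer control ratio and 100% = XE991 inhibitor control ratio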
# CHO Tl flux: counter-screen for KCNQ1 inhibitors: effect in parental CHO cells | parental CHO-K1, FluxOR thallium flux fluorescence ratio; stronger effect = lower value; zero means no signal rise above baseline | fluorescence ratio (Tl flux) at 10 µM | shares compounds with KCNQ1 block | AID 588366 | 21% of 1,600 active;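 active = mean of duplicate thallium-flux fluorescence ratios in parental host cells more than 5 SD below the buffer control mean, cut at about 0.38 in these data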;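 also: ratio is peak minus minimum fluorescence divided by baseline fluorescence; actives read low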
# KCNQ1 ephys val: blocks human KCNQ1 current in automated patch clamp; shares compounds with KCNQ1 block; KCNQ1-CHO cells; calls only at 10 µM; 20% of 490 active;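 active = KCNQ1 current drop exceeding 3 SD of negative control wells, seen in both duplicate runs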;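 also: steady state current during a 2 s step from -80 to +40 mV; negative values mean current inhibition and positive values mean potentiation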
# KCNQ2 spec: rat KCNQ2 inhibition in KCNQ1 inhibitor specificity screen | KCNQ2 cells, FluxOR thallium flux fluorescence | AID 651746 | 71% of 1,600 active | shares compounds with KCNQ1 block | inhibition, % at 10 µM;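 active = mean percent inhibition of the KCNQ2 thallium signal more than 5 SD above the buffer-only control wells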;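 also: KCNQ2 expressed in CHO cells; 0% = buffer control wells and 100% = XE-991 inhibitor control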
# Target sequence (O88943 whole entry, looked up): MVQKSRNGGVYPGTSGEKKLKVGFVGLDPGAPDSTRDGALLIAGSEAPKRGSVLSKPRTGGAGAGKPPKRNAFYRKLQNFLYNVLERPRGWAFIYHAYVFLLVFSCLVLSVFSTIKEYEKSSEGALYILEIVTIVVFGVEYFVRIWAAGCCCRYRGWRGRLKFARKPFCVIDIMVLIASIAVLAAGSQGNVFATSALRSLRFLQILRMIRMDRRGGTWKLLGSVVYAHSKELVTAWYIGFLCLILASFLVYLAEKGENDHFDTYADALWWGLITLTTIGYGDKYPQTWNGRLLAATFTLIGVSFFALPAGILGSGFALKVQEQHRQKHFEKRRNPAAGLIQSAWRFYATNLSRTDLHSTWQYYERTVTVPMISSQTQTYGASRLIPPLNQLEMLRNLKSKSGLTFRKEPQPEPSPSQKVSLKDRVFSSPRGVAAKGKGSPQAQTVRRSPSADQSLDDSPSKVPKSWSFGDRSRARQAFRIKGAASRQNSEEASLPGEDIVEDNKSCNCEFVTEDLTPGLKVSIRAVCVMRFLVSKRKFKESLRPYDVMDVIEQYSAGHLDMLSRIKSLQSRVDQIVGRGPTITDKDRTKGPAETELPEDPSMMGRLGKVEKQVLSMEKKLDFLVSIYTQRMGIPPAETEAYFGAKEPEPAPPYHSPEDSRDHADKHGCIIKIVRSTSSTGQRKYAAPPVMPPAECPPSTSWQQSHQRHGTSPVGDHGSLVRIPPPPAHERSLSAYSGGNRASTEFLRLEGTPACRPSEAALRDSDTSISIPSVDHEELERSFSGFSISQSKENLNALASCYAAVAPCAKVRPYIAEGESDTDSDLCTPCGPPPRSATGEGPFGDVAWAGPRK
# KCNQ1 KCNE1 spec: selectivity of KCNQ1 inhibitors: inhibition of human KCNQ1/KCNE1 channel; shares compounds with KCNQ1 block; KCNQ1/KCNE1 cells, FluxOR thallium flux fluorescence; inhibition, % at 10 µM; 77% of 1,600 active; AID 652147;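 active = mean percent inhibition of duplicate wells above the buffer-only control mean plus 3 SD of those controls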;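 also: 0% = buffer only wells and 100% = XE-991 inhibitor control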
# Starred values were filed as active, the others as inactive; i = inactive; . = not tested or not shown; + = active, no number. Shown are actives, neighbours in structure and some others; about 3.7% of the full set was active somewhere.
SMILES,hERG protect,KCNK9 block,KCNK3 inh,KCNQ1 block,KCNQ1 pot,Kir21 inh,KCNQ1 block val,CHO Tl flux,KCNQ2 spec,KCNQ1 KCNE1 spec,others
Cc1sc2ncnc(N3CCC(C(=O)Nc4sc5c(c4C(N)=O)CCC(C)C5)CC3)c2c1C (configuration not stated),.,.,i,.,.,.,.,.,.,.,
COc1ccccc1NC(=O)Cc1coc2cc(C)ccc12,-6.3,i,i,i,i,-3.5,.,.,.,.,
CN(CCC#N)C(=O)CSc1ncnc2sc(-c3ccccc3)cc12,-3.9,i,i,i,i,-0.06,.,.,.,.,
O=S(=O)(c1ccccc1Br)N1CCN(c2ncccn2)CC1,-8.3,i,i,i,i,-1.38,.,.,.,.,
CCCc1c(-c2ccc(O)cc2)nn(-c2ccc(O)cc2)c1-c1ccc(O)cc1,-35.6,i,-8.97*,13*,i,-1.81,146.5*,0.254*,i,+,
Clc1ccc2[nH]c3c(NCC4CCCO4)ncnc3c2c1 (configuration not stated),-29.1,i,.,8*,i,1.02,106.0*,0.487,89.7%*,i,KCNQ1 ephys val=+
CCCN(CCC)CCOc1cc(C)ccc1C(C)C,-5.9,i,i,i,i,0.22,.,.,.,.,
Cc1cccc(OCc2nc(C#N)c(N3CC(C)CC(C)C3)o2)c1 (configuration not stated),-11.1,i,-11.8*,8*,i,2.16,103.0*,0.376*,i,103.5%*,
Cc1cc(CNC(=O)C2(C(F)(F)F)C/C(=C\Cc3ccccc3)CCCO2)nn1C (configuration not stated),-10.5,i,i,i,i,-2.32,.,.,.,.,
Cc1cc(NC(=S)Nc2cccnc2)ccc1Br,-24.3,i,i,10*,i,-0.05,67.0*,0.493,i,i,
COc1ccc(C2c3ccsc3CCN2C(=O)C(C)(C)C)cc1 (configuration not stated),-14.4,i,i,8*,i,0.18,116.5*,0.374*,82.0%*,152.0%*,
CCC(O)c1c(-c2ccccc2)nn(C)c1Cl (configuration not stated),-10.9,i,i,i,i,1.01,.,.,.,.,
CCC(C(=O)NC1CCCC1)n1c2ccccc2c2nc(=O)cc(C)n21 (configuration not stated),.,.,i,.,.,.,.,.,.,.,
COC(=O)C1(C(F)(F)F)C2C=CC(C2)N1S(=O)(=O)c1ccc(C)cc1 (configuration not stated),-10.4,i,i,i,i,-1.81,.,.,.,.,
O=[N+]([O-])c1cccc(/C=N/Nc2nc(N3CCOCC3)nc(N3CCOCC3)n2)c1,-9.3,i,i,i,i,-1.2,.,.,.,.,
CCOc1cc2c3c(c1)C1(Nc4ccccc4S1)C(=O)N3C(C)(C)CC2C (configuration not stated),-11.0,i,i,8*,i,-0.18,95.5*,0.481,i,77.0%*,KCNQ1 ephys val=i
NC(=O)c1cc(S(=O)(=O)N2CCOCC2)ccc1Sc1ccccc1N,.,.,i,.,.,.,.,.,.,.,
CC(C)(C)c1csc(NC(=O)c2ccccc2O)n1,-11.7,i,i,9*,i,2.36,65.0*,0.547,i,i,
CCc1ccccc1OCC(=O)N1CCN(c2ncccn2)CC1,.,.,i,.,.,.,.,.,.,.,
N#Cc1ccccc1S(=O)(=O)N1CCN(C(=O)C2COc3ccccc3O2)CC1 (configuration not stated),.,.,i,.,.,.,.,.,.,.,
CCc1ccc(CNC(=O)c2cc3c(C)nc4ccccc4c3o2)cc1,-20.0,i,i,8*,i,0.6,140.5*,0.245*,113.3%*,+,
S=C(NCCCc1ccccc1)Nc1ccccc1Cl,-22.1,i,i,7*,i,-0.05,100.0*,0.618,60.7%*,38.0%*,KCNQ1 ephys val=i
Cc1ccccc1OCC(O)CN(Cc1ccccc1O)C1CCCCC1 (configuration not stated),-14.8,i,i,12*,i,-0.09,90.5*,0.406,119.7%*,139.5%*,KCNQ1 ephys val=+
CCn1nccc1C(=O)Nc1ccc(C(=O)OC(C)C)cc1,-7.3,i,i,i,i,0.01,.,.,.,.,
CCOC(=O)c1ccc(NC(=S)NCCc2ccccc2F)cc1,-16.7,i,i,8*,i,1.94,84.5*,0.446,77.0%*,50.5%*,
SMILES,hERG protect,KCNK9 block,KCNK3 inh,KCNQ1 block,KCNQ1 pot,Kir21 inh,KCNQ1 block val,CHO Tl flux,KCNQ2 spec,KCNQ1 KCNE1 spec,others
CC(O)[C@H]1CNC(=O)C(=O)N1CCCCC1CCCCC1 (some centres not stated),-8.9,i,i,i,i,0.64,.,.,.,.,
CCOC(=O)Nc1nnc(-c2ccccc2OC)s1,-3.9,i,i,i,i,-1.01,.,.,.,.,
O=C(Nc1nc(-c2ccccc2)cs1)C1CCCCN1S(=O)(=O)c1ccc(Cl)cc1 (configuration not stated),-14.2,i,i,10*,i,-1.16,90.0*,0.463,93.0%*,131.0%*,KCNQ1 ephys val=i
Cc1ccc(S(=O)(=O)NC(C)C(c2cccs2)N2CCN(c3ccccc3)CC2)cc1 (configuration not stated),-5.3,i,i,7*,i,0.36,67.5*,0.446,88.7%*,92.0%*,
CCc1ccc(NC(=O)c2cc(S(=O)(=O)N3CCc4ccccc43)cn2C)cc1,-7.4,i,i,i,i,-0.44,.,.,.,.,
COC(=O)c1[nH]c2cc(C)ccc2c1NC(=O)CN1CCCc2ccccc21,-12.3,i,i,8*,i,-1.4,71.5*,0.439,93.3%*,81.5%*,
COc1ccc(NS(=O)(=O)c2ccc(-c3coc(C)n3)cc2)cc1OC,-13.0,i,i,8*,i,-0.01,124.0*,0.516,83.7%*,36.5%*,KCNQ1 ephys val=i
Oc1ccc(NCc2ccccc2OCc2ccccc2F)cc1,-12.0,i,i,i,i,-0.92,.,.,.,.,
COc1ccc(CCC(=O)N2CCN(S(=O)(=O)c3ccc(OC(F)(F)F)cc3)CC2)cc1,.,.,i,.,.,.,.,.,.,.,
